PglD inh: blocks C. jejuni PglD acetyltransferase activity; AID 602405; 360,000 compounds, 0.098% hits; inhibition, % at 12.5 µM; purified PglD enzyme, DTNB colorimetric CoA detection; in the data active = inhibition above about 16%, passing the limit was not always enough
IMP-1 inh-1: inhibitors of Pseudomonas aeruginosa IMP-1 metallo-beta-lactamase; purified IMP-1, nitrocefin hydrolysis, epi-absorbance fluorescence; inhibition, % at 5.6 µM; 290,000 compounds, 0.45% hits; AID 1556;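 active = inhibition above the mean plus 3 SD of all compounds in the same screening run, cut at about 4.5% in these data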
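Assay system: purified IMP-1; Quantity: IMP-1 0.2 nM before substrate addition; Medium: HEPES buffer pH 7.1 with ZnSO4 and Brij 35; Incubation: 15 min enzyme–compound preincubation, then 25 min nitrocefin reaction, 25 °C; Signal: fluorescence quenching readout, ex 480/em 530 nm; Controls: DMSO with and without IMP-1; Repeats: singlicate testing.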
ERp5 block: blocks human ERp5 reductase activity on insulin. ERp5 insulin aggregation, absorbance 650 nm, 90 min. inhibition, % at 9.99 µM. 350,000 compounds, 0.05% hits;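 active = mean replicate inhibition above about 25%, with every replicate also reaching it, limit read from the data, passing the limit was not always enough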
PvdQ acylase: blocks Pseudomonas aeruginosa PvdQ acylase activity; purified PvdQ acylase, fluorescence plate reader; 340,000 compounds, 0.063% hits; AID 488965; inhibition, % at 10 µM; in the data active = inhibition above about 30%, passing the limit was not always enough
PDI inh: PDI (human) enzyme inhibition; P07237; PDI insulin aggregation turbidity, A650, 90 min; inhibition, % at 10 µM; 350,000 compounds, 0.052% hits;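 active = mean inhibition across replicates of 30% or more, whatever share of single replicates reach that level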
Target sequence (P07237 whole entry, looked up): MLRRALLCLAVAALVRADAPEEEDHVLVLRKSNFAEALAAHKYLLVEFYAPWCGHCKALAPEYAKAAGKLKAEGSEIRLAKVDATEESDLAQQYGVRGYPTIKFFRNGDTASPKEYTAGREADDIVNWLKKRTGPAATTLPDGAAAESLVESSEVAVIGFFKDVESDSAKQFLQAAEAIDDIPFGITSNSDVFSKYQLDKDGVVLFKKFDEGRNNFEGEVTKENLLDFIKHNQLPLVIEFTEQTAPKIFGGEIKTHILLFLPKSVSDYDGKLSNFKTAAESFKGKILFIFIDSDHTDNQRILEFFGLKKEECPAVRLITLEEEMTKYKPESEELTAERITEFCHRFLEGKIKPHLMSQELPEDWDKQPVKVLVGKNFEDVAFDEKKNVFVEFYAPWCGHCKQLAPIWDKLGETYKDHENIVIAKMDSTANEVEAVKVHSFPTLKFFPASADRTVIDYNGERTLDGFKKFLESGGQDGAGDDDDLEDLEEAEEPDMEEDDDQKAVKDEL
VIM-2 inhibitor: blocks Pseudomonas aeruginosa VIM-2 metallo-beta-lactamase | 290,000 compounds, 0.89% hits | inhibition, % at 5.6 µM | purified VIM-2, nitrocefin hydrolysis, epi-absorbance fluorescence | AID 1527;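 active = inhibition above the mean of all tested compounds plus 3 SD, cutoff set per screening run, cut at about 7.5% in these data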;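 also: red hydrolysis product quenches plate fluorescence so inhibitors raise well fluorescence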
IMP-1 inh-2: IMP-1 inhibition, counter-screen for VIM-2 inhibitors; shares compounds with VIM-2 inhibitor; purified IMP-1, nitrocefin hydrolysis, epi-absorbance fluorescence; inhibition, % at 5.6 µM; 1,300 tested, under 10 active; AID 1856; call rule not given here
VIM-2 FRET inh: inhibits VIM-2 in FRET assay to exclude epi-absorbance artifacts. AID 1857. shares compounds with VIM-2 inhibitor. 1,300 compounds, 23% hits. purified VIM-2, CCF2 FRET substrate hydrolysis. inhibition, % at 5.6 µM;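 active = inhibition above the mean of all tested compounds plus 3 SD, cut at about 19% in these data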
TEM-1 inh: TEM-1 inhibition, counter-screen for VIM-2 inhibitors; shares compounds with VIM-2 inhibitor; Purified TEM-1, nitrocefin hydrolysis, epi-absorbance fluorescence; inhibition, % at 5.6 µM; 1,300 compounds, 3% hits; AID 1866;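 active = inhibition above that campaign's mean inhibition plus 3 SD, cut at about 0.46% in these data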
VIM-2 inh conf: confirmation of P. aeruginosa VIM-2 metallo-beta-lactamase inhibitors. shares compounds with VIM-2 inhibitor. purified VIM-2, nitrocefin hydrolysis, epi-absorbance. inhibition, % at 5.6 µM. 1,300 compounds, 96% hits;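 active = inhibition of the VIM-2 beta-lactamase enzyme above about 11% from the earlier first-round screen, limit read from the data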
A number is an active result; - = inactive; . = no result shown. An excerpt weighted towards active compounds, which were near 1% of everything screened.

SMILES | PglD inh | IMP-1 inh-1 | ERp5 block | PvdQ acylase | PDI inh | VIM-2 inhibitor | IMP-1 inh-2 | VIM-2 FRET inh | TEM-1 inh | VIM-2 inh conf
O=C(C[C@@H]1CC[C@H](NS(=O)(=O)c2ccccc2)[C@@H](CO)O1)N1CCN(c2ccccc2)CC1 | . | . | - | . | . | . | . | . | . | .
COc1ccccc1S(=O)(=O)N[C@@H]1CC[C@@H](CCNC(=O)C2CCOCC2)O[C@@H]1CO | - | . | - | . | . | . | . | . | . | .
CC(C)NC(=O)Nc1ccc2c(c1)C(=O)N([C@@H](C)CO)C[C@@H](C)[C@H](CN(C)C(=O)C1CCCCC1)OCCCC[C@@H](C)O2 | - | . | - | . | . | . | . | . | . | .
Cn1c(C(=O)NC2CCCC2)cc2c(=O)n(C)c3ccccc3c21 | - | - | - | - | . | 18 | - | - | - | 21
COc1ccc(C(=O)Nc2ccc(N3CCN(C)CC3)cc2)cc1OC | - | - | - | - | - | 24.0 | - | - | - | 38.6
CC1CCCN(c2c3c(nc4ccccc24)CCCC3)C1 (stereo unspecified) | - | - | - | - | - | 13 | - | - | - | 21
Cn1c(C(=O)NCc2ccccn2)cc2c(=O)n(C)c3ccccc3c21 | - | - | - | - | . | 16 | - | - | - | 25
O=C(NC1CC1)c1cc(OCC(F)(F)F)ccc1OCC(F)(F)F | . | - | - | - | - | - | . | . | . | .
COc1ccc(-c2ccc(C3[C@H]4CNC[C@@H]3N4C(=O)Nc3ccc4c(c3)OCO4)cc2)cc1 (stereo partly specified) | . | . | - | . | . | . | . | . | . | .
CN1CCN(C(=O)c2ccc(-c3nn(C)c(=O)c4ccccc34)cc2)CC1 | - | - | . | - | - | 70 | - | - | 1.5 | 79
COc1cc2c(cc1OC)C(c1ccc(-c3ccccc3Cl)o1)=NCC2 | . | - | - | - | - | 19 | - | - | - | 28
Cc1ccc(S(=O)(=O)CCC(=O)N(CCCN2CCOCC2)c2nc3ccccc3s2)cc1 | - | . | - | - | - | . | . | . | . | .
COc1ccccc1NC(=O)N[C@@H]1CC[C@H](CCNS(=O)(=O)c2ccccc2)O[C@@H]1CO | - | . | - | . | . | . | . | . | . | .
CCN(CC)CCNC(=O)c1cc2c(=O)n(CC)c3ccccc3c2s1 | - | - | - | - | - | 14 | - | - | - | 21
COc1ccc(S(=O)(=O)n2nc(OC(=O)c3cccs3)cc2NC(=O)c2cccs2)cc1 | - | - | - | - | - | 74 | - | 37 | 5.7 | 16
O=C1O[C@@H](c2ccccc2)[C@@H](c2ccccc2)N2[C@@H](c3ccc(O)cc3)[C@]3(C(=O)Nc4ccc(C#CC5=CCCCC5)cc43)[C@@H](C(=O)N3CCCCCCC3)[C@H]12 | - | . | - | . | . | . | . | . | . | .
CCn1c(=O)c2cc(C(=O)NCCN(C)C)sc2c2ccccc21 | - | - | - | - | - | 13 | - | - | - | 20
CCN(CC)CCCNc1nc2ccccc2c2nc(-c3ccncc3)nn12 | - | - | - | - | - | 28 | - | - | - | 37
CN(C)CCCNC(=O)[C@@H]1[C@@H](CO)[C@@H]2Cn3c(ccc(-c4ccc(F)cc4)c3=O)[C@@H]2N1C | - | . | - | . | . | . | . | . | . | .
COC(=O)c1cc(Nc2cc(C)nc3ncnn23)cc(C(=O)OC)c1 | - | - | - | - | . | 15 | - | - | - | 35
Cc1[nH]c2ccccc2c1C(=O)CSC(=S)N(C)C | - | - | . | - | - | - | . | . | . | .
O=c1[nH]nc(-c2ccc(NCCCO)c([N+](=O)[O-])c2)c2ccccc12 | - | - | - | - | - | 24.0 | - | - | - | 33.5
O=c1c2ccccc2nnn1Cc1nnc(-c2ccccc2Br)o1 | . | - | . | - | - | 17 | - | 21 | - | 13
COc1ccc(C(=O)C[n+]2cccc3cc(OC)ccc32)cc1 | - | - | - | - | - | - | . | . | . | .
COCCOC(=O)N1C(=O)[C@@]2(c3cc(C#CC4(O)CCCCCC4)ccc31)[C@H](c1ccccc1OCCO)N1[C@H](c3ccccc3)[C@H](c3ccccc3)OC(=O)[C@H]1[C@@H]2C(=O)N1CCc2cc(OC)c(OC)cc2C1 | - | . | - | . | . | . | . | . | . | .
SMILES | PglD inh | IMP-1 inh-1 | ERp5 block | PvdQ acylase | PDI inh | VIM-2 inhibitor | IMP-1 inh-2 | VIM-2 FRET inh | TEM-1 inh | VIM-2 inh conf
CC(C)NC(=O)N(C)C[C@H]1Oc2ccc(NC(=O)Nc3ccc(C(F)(F)F)cc3)cc2C(=O)N([C@H](C)CO)C[C@H]1C | - | . | - | . | . | . | . | . | . | .
c1ccc2[nH]c(CN3CCN(c4ncnc5c4oc4ccccc45)CC3)nc2c1 | - | - | . | - | - | 14.6 | - | - | - | 26.8
O=C(NCCCN1CCOCC1)c1nn2c(C(F)(F)F)cc(-c3ccco3)nc2c1Cl | - | - | - | - | - | 12 | - | - | - | 18
CCN(C[C@H]1N[C@@H](CO)[C@@H]1c1ccc(C2=CCCC2)cc1)C(=O)c1ccncc1 | - | . | - | . | . | . | . | . | . | .
COC(=O)c1c(C)cc(C)n2c1nc1ccccc12 | - | - | . | - | - | 14.5 | - | - | - | 28.0
CN(C)CCNC(=O)c1ccc(-c2nn(C)c(=O)c3ccccc23)cc1 | . | - | . | - | - | 32 | - | - | - | 50
Cn1c(C(=O)NCCN2CCCCCC2)cc2c(=O)n(C)c3ccccc3c21 | - | - | - | - | . | 19 | - | - | - | 29
Cc1ccc(NC(=O)C(C)S)cc1 (stereo unspecified) | - | - | - | - | - | 9.6 | - | - | - | 30
C[C@@H]1CN([C@H](C)CO)S(=O)(=O)c2ccc(C#CC3(O)CCCC3)cc2O[C@H]1CN(C)C(=O)Cc1cccnc1 | - | . | - | . | . | . | . | . | . | .
O=C(C[C@@H]1CC[C@H]2[C@@H](COC[C@@H](O)CN2S(=O)(=O)c2cccc(F)c2)O1)Nc1ccccc1 | - | . | . | . | . | . | . | . | . | .
COCC(=O)N1[C@H](CO)[C@H](c2ccccc2)C12CN(C(=O)NC1CCCC1)C2 | . | . | - | . | . | . | . | . | . | .
Cc1cc(=O)oc2c(C)c(OCC(=O)NC3CCN(Cc4ccccc4)CC3)ccc12 | - | - | - | - | - | 13.2 | - | - | - | 21.3
CN(C)c1ccc(/C=C(\C#N)c2ccccn2)cc1 | - | - | . | - | - | - | . | . | . | .
Oc1ccc(Br)cc1CNc1cccc2cccnc12 | - | - | - | - | - | - | . | . | . | .
Cc1n[nH]c(C)c1CCCCOc1ccc([N+](=O)[O-])cc1 | - | - | - | - | - | 20.2 | - | 46.9 | - | 29.7
COCC(=O)Nc1ccc2c(c1)[C@H]1C[C@@H](CC(=O)N(C)C)O[C@@H](CO)[C@H]1O2 | - | . | - | . | . | . | . | . | . | .

Screens deposited in PubChem by several laboratories.
